Assay results taken from paper PMC2978887 (Calcified Tissue International, 2010).
Read-outs that look alike come from different tables or passages of the source. One block for each molecule: values may come before it.

How the values were obtained:
[1] = Population pharmacokinetics of teriparatide after subcutaneous injection; assay type: in vivo, postmenopausal women with osteoporosis
Summary of the method: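 Serum drug levels measured in a 360-patient subset at months 1, 3, 6, 12 and 18, one sample per visit within a 0–30 min, 30 min–1 h, 1–2 h, 2–3 h or 3–4 h postdose window. Serum stored at -70°C; two-site immunoradiometric assay using bead-bound capture and 125I-labelled detection antibodies to PTH 1–34. Standard curve 9.8–20,000 pg/ml; quantifiable range 50–2,000 pg/ml; accuracy and precision ±20%.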

[2] = system: serum calcium; test: Serum calcium pharmacodynamic response to teriparatide; assay type: in vivo, postmenopausal women with osteoporosis; details: for predose serum calcium, mean ± SE: samples 16–24 h postdose
Summary of the method: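 Unadjusted total serum calcium measured in all patients at baseline and 4–6 h postdose at months 1, 3, 6, 12, 18 and 24, at three laboratories using identical, cross-calibrated methods. Samples falling 16–24 h postdose served as predose values.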

[3] = Adverse events commonly associated with hypercalcemia, Fracture Prevention Trial; assay type: in vivo, postmenopausal women with osteoporosis; details: teriparatide 20 μg/day; overall cohort (n = 541)
Summary of the method: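 Events typical of hypercalcemia were collected throughout the trial in women randomized to once-daily subcutaneous teriparatide or placebo. They were tabulated for the whole teriparatide cohort and for the subset whose 4–6 h postdose serum calcium exceeded 10.6 mg/dl.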

[4] = cited from earlier work
[5] = system: serum calcium; details: rats; subcutaneous injections every hour for six injections; cited from earlier work
[6] = cited from earlier work; remark: listed apart in the source
[7] = cited from earlier work; remark: listed apart in the source
[8] = comparing 10th and 90th percentiles of body weight (51–80 kg), population PK
[9] = female, human, serum, sc, 20 ug
[10] = daily injections of teriparatide 20 µg
[11] = indirect-response PK–PD model, teriparatide 20 μg sc, 360 patients

total duration of exposure to the peptide ([1]; 20 μg sc once daily): approximately 4 h | duration of exposure above basal endogenous PTH concentrations (28 pg/ml) ([1]; 20 μg sc, molar basis, concentration–time profile extrapolated to infinite time): about 4 h | prolongation in Tmax in heavier patients [1, 8]: 2.3 min | reduction in Cmax in heavier patients [1, 8]: 26% | CL/F [1, 9]: ~1030 mL/min | Tmax [1, 9]: ~30 min | level at 3 h [1, 9]: < 0.05 ng/mL | slower rate of absorption, thigh vs abdominal wall injection ([1]; population PK covariate estimate, 20 μg sc): 21% | half-life based upon Ka (ln 2/Ka) ([1]; population PK model, 20 μg sc): 1.1 h | EC50, teriparatide concentration required to produce 50% of the maximum calcium effect ([2]; indirect-response PK–PD model, serum teriparatide): 0.054 ng/mL | patients with a predose serum calcium >11.0 mg/dl ([2]; teriparatide 20 μg): no | patients with serum calcium above the upper limit of normal (10.6 mg/dl) 4–6 h after dosing ([2]; teriparatide 20 µg group, fifty patients, placebo 1.1%): 9.4% | persistent hypercalcemia ([2]; teriparatide 20 μg sc daily, median 21 months' treatment): not observed | patients with a predose serum calcium value >10.6 mg/dl ([2]; teriparatide 20 μg, 1/223 patients): 0.4%
Molecule: CC[C@H](C)[C@H](NC(=O)[C@H](CCC(=O)O)NC(=O)[C@H](CO)NC(=O)[C@@H](NC(=O)[C@@H](N)CO)C(C)C)C(=O)N[C@@H](CCC(N)=O)C(=O)N[C@@H](CC(C)C)C(=O)N[C@@H](CCSC)C(=O)N[C@@H](Cc1cnc[nH]1)C(=O)N[C@@H](CC(N)=O)C(=O)N[C@@H](CC(C)C)C(=O)NCC(=O)N[C@@H](CCCCN)C(=O)N[C@@H](Cc1cnc[nH]1)C(=O)N[C@@H](CC(C)C)C(=O)N[C@@H](CC(N)=O)C(=O)N[C@@H](CO)C(=O)N[C@@H](CCSC)C(=O)N[C@@H](CCC(=O)O)C(=O)N[C@@H](CCCN=C(N)N)C(=O)N[C@H](C(=O)N[C@@H](CCC(=O)O)C(=O)N[C@@H](Cc1c[nH]c2ccccc12)C(=O)N[C@@H](CC(C)C)C(=O)N[C@@H](CCCN=C(N)N)C(=O)N[C@@H](CCCCN)C(=O)N[C@@H](CCCCN)C(=O)N[C@@H](CC(C)C)C(=O)N[C@@H](CCC(N)=O)C(=O)N[C@@H](CC(=O)O)C(=O)N[C@H](C(=O)N[C@@H](Cc1cnc[nH]1)C(=O)N[C@@H](CC(N)=O)C(=O)N[C@@H](Cc1ccccc1)C(=O)O)C(C)C)C(C)C [teriparatide, recombinant human parathyroid hormone (rhPTH[1–34])]
predose serum calcium, mean ± SE ([2]; 1 month, teriparatide 20 μg): 9.19 ± 0.03 mg/dL | predose serum calcium, mean ± SE ([2]; 3 months, teriparatide 20 μg): 9.12 ± 0.08 mg/dL | predose serum calcium, mean ± SE ([2]; 6 months, teriparatide 20 μg): 9.29 ± 0.03 mg/dL | predose serum calcium, mean ± SE ([2]; 12 months, teriparatide 20 μg): 9.40 ± 0.03 mg/dL | predose serum calcium, mean ± SE ([2]; 18 months, teriparatide 20 μg): 9.30 ± 0.08 mg/dL | predose serum calcium, mean ± SE ([2]; 24 months, teriparatide 20 μg): 9.26 ± 0.05 mg/dL | time after dosing at which serum calcium begins to increase [2, 10]: approximately 2 h | time of maximum serum calcium concentration/effect after dosing [2, 10]: 4.25 h | Emax, maximum calcemic response ([2]; indirect-response PK–PD model, 62% CV): 19.5% | Kin, zero-order production rate for change in serum calcium [2, 11]: 1.1 mg/(dl · hour) | Kout, first-order dissipation rate for calcium response [2, 11]: 0.12 h⁻¹ | time after dosing at which serum calcium begins to decline ([2]; teriparatide 20 µg sc daily): approximately 6 h | time after each dose by which serum calcium returned to predose levels ([2]; teriparatide 20 µg sc daily): 16 to 24 h | Abdominal pain [3]: 48 (8.9%) n (%) | Anorexia [3]: 8 (1.5%) n (%) | Arrhythmias [3]: 9 (1.7%) n (%) | Constipation [3]: 32 (5.9%) n (%) | Depression [3]: 21 (3.9%) n (%) | Headache [3]: 44 (8.1%) n (%) | Hypertension [3]: 41 (7.6%) n (%) | Nausea [3]: 51 (9.4%) n (%) | Pancreatitis [3]: 1 (0.2%) n (%) | Peptic ulcer/gastritis [3]: 8 (1.5%) n (%) | Vomiting [3]: 19 (3.5%) n (%) | bioavailability [4]: 95% | half-life following injection [4]: 60 min | time to peak concentration following injection [4]: 30 min | true elimination half-life following intravenous administration ([4]; intravenous): 5 min | sustained elevated serum calcium concentrations [5]: sustained elevated serum calcium concentrations occurred

Molecule: parathyroid hormone [PTH]
half-life (clearance of the endogenous hormone) [6]: < 2 min

Molecule: rhPTH(1–84): full human recombinant PTH, available for treatment of osteoporosis in some countries at a daily dose of 100 μg
bioavailability [7]: 55% | apparent terminal half-life ([7]; sc): 90 to 150 min | time of first peak of serum concentration–time profile after dosing ([7]; single-dose sc, dose range 0.02–5.0 μg/kg): 5 to 10 min
